The target of the experiment is Nuclear receptor subfamily 5 group A member 2 (Homo sapiens) (UniProt O00482). Put plainly: inhibition of LRH1-driven StAR promoter reporter, late-stage follow-up, LRH-1 inverse agonist project, cell-based, luminescence, assay provider, powder samples (AID 504933). Particulars: HEK293T LRH1 + StAR-luciferase reporter, 20 h. The gist of the method: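 Measure: IC50 from four-parameter sigmoidal fit of inhibition versus DMSO wells / System: HEK293T with LRH1 plus StAR luciferase reporter / Benchmarks: DMSO vehicle-treated wells as normalisation reference / Measured by: luciferase reporter luminescence / Timing: compound exposure 20 h after 24 h transfection / Replicates: triplicates / Compound: 9-point curve up to 10 µM, single 10 µM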
Chain of Nuclear receptor subfamily 5 group A member 2 (Homo sapiens) (O00482 whole entry, looked up): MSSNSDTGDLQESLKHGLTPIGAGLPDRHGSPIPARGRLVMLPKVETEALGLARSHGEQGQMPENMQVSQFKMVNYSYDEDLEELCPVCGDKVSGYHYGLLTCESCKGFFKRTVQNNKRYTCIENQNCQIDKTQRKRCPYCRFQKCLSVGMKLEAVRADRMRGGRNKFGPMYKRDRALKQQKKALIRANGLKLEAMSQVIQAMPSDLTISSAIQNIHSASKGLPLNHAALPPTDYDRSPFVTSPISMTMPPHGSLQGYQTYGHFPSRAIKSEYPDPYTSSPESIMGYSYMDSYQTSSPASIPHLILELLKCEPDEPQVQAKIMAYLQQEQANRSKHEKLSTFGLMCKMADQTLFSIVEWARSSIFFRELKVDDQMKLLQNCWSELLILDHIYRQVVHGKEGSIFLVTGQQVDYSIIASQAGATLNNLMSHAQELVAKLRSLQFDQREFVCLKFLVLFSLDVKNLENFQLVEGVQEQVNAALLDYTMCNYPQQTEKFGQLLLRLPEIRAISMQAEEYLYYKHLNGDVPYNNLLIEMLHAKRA
A general note: Reporter assays use an easily measured gene product as a stand-in for the process of interest.

For `O=c1cc(N2CCN(c3cccc(Cl)c3)CC2)[nH]c(=O)n1C1CCCCC1`, the half-inhibitory concentration (IC50) – broadly, the midpoint of a concentration-inhibition curve – was 2.05 µM. With `O=c1cc(N2CCN(c3cccc(C(F)(F)F)c3)CC2)[nH]c(=O)n1C1CCCCC1` the figure was 2.12 µM.

Values taken from PubChem BioAssay AID504933 (The Scripps Research Institute Molecular Screening Center, 2011).
